# Most compounds without a hit are left out; they make up all but 1.7% or so of the library.
# M5 antag: blocks acetylcholine activation of human M5 receptor. P08912. inhibition, % at 3 µM. 0.59% of 360,000 active. CHO-hM5 cells, Fluo-8 calcium fluorescence, ACh EC80;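 active = inhibition above a per-plate cutoff, the mean of that plate's test compounds plus 3 SD, cut at about 27% in these data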;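 also: 0% = acetylcholine EC80 with DMSO and 100% = DMSO without agonist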
# Target sequence (P08912 whole entry, looked up): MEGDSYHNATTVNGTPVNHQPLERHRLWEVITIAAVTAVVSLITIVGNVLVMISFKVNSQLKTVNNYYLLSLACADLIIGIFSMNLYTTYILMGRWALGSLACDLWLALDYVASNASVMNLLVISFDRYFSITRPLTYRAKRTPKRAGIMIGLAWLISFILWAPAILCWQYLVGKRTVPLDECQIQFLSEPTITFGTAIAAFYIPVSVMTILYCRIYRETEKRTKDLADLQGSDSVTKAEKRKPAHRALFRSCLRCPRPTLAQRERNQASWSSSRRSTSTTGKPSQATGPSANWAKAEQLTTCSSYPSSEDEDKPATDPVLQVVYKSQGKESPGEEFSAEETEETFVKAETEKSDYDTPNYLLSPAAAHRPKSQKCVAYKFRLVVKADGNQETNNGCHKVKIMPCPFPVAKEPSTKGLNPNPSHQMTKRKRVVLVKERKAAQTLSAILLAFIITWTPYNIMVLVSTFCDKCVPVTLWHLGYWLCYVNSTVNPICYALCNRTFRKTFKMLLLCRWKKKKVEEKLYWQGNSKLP
# CHO-K1 Ca antag: counter-screen for M1 antagonists: effect in parental CHO-K1 cells; ATP-induced calcium, Fluo-8 fluorescence; inhibition, % at 3 µM; 0.6% of 360,000 active; AID 602250;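 active = inhibition above a per-plate cutoff, the plate's mean sample inhibition plus 3 SD, cut at about 24% in these data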;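 also: 0% = DMSO plus EC80 ATP and 100% = DMSO alone without ATP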
# M5 ag: CHRM5 agonism in calcium assay. activation, % at 3 µM. 0.19% of 360,000 active. CHO-K1 hM5 cells, Fluo-8 calcium fluorescence; 0% DMSO wells, 100% maximal acetylcholine response;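 active = activation above the run's mean over test compounds plus 3 SD, cut at about 23% in these data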;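 also: signal is peak over basal fluorescence ratio across the kinetic read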
# CHRM5 PAM: positive allosteric modulators of human muscarinic M5 receptor; CHO-K1 hM5, Fluo-8 calcium, ACh EC20 PAM; 0% = ACh EC20, 100% = ACh EC100; 0.3% of 360,000 active; activation, % at 3 µM;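 active = activation above the run cutoff, the mean activation of all test compounds plus 3 SD, cut at about 18% in these data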
#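 Probe or stimulus: acetylcholine, EC20 level; Assay system: human M5 receptor in CHO-K1 cells; Schedule: compound preincubation 140 s before EC20 acetylcholine addition; Technique: intracellular calcium via Fluo-8 fluorescence; Dosing: single-point, 3 µM nominal; Read-out basis: percent activation from peak-over-basal fluorescence ratio, scaled EC20-to-EC100 acetylcholine; Repeats: one well per compound, no replicates.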
# CHO-K1 Ca PAM: nonselective activator or artifact in parental CHO-K1 calcium assay; ATP EC20, Fluo-8 calcium fluorescence; 0% at ATP EC20, 100% at ATP max; activation, % at 3 µM; 0.02% of 360,000 active; AID 602247;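 active = activation above the run cutoff, the mean activation of all test compounds plus 3 SD, cut at about 40% in these data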;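 also: peak over basal fluorescence ratio in a 140 s read after ATP addition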
# CHO-K1 Ca ag: M1 agonist counterscreen hit in parental CHO-K1 cells; Fluo-8 calcium fluorescence; scaled to maximal ATP response, vehicle zero; activation, % at 3 µM; 0.48% of 360,000 active; in the data active = activation above about 15%;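 also: untransfected CHO-K1 host cells lacking M1 receptor as counterscreen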
# Active calls of the source: *.
SMILES,M5 antag,CHO-K1 Ca antag,M5 ag,CHRM5 PAM,CHO-K1 Ca PAM,CHO-K1 Ca ag
O=C(Nc1ccc(S(=O)(=O)Nc2ncccn2)cc1)c1ccco1,18,-9,0,-6,16,1
O=C(c1ccco1)N1N=C2CCCCCC2C1(O)C(F)(F)F (stereo unspecified),-3,-3,-9,0,16,0
Cc1ccc(-c2[nH]ncc2C(=O)c2ccc(Br)cc2)c(O)c1,10,-1,1,-1,4,3
Cc1ccc(C)c(N2CCN(c3ccc4cc(S(=O)(=O)N5CCCCC5)ccc4n3)CC2)c1,-22,-12,-2,18*,9,1
CCN(CC)CCNC(=O)c1ccc(NC(=O)c2cccc(S(=O)(=O)Nc3ccc(C)cc3)c2)cc1,52*,-10,-11,-19,17,2
Nc1ccc(-c2nc3ccccc3[nH]2)cc1,0,-9,1,-3,9,0
Cc1ccc(NC(=S)c2nc3ccccc3[nH]2)cc1,47*,-7,21,0,10,0
CSc1ncccc1C(=O)Nc1ccc(OC(F)(F)F)cc1,5,-1,-2,-5,-5,5
COC(c1ccccc1)c1nc2ccccc2[nH]c1=O (stereo unspecified),1,-12,-3,0,15,4
COc1cc(/C=C/C(=O)OCC(=O)Nc2ccc([N+](=O)[O-])cc2)ccc1O,5,-14,38*,-18,12,19*
CC(C)(C)NS(=O)(=O)c1ccc2nc(NC(=O)c3ccc(N4C(=O)CCC4=O)cc3)sc2c1,0,3,-2,-3,7,15*
CC(C)Nc1ccc(Nc2ccnc3cc4ccccc4cc23)cc1,-6,-7,-17,4,5,0
C=CCn1c(SCC(=O)Nc2cccnc2Cl)nnc1-c1ccc(Cl)cc1,28*,-8,8,26*,4,0
O=C(COC(=O)c1ccccc1)Nc1ncc([N+](=O)[O-])s1,2,3,14,5,-15,2
S=C(NCc1ccccc1)NCc1cccc(Cl)c1,5,60*,-4,-4,10,3
Cn1nc(C(C)(C)C)cc1C(=O)NCc1cc(F)cc2c1OCOC2,29*,31*,7,-28,-14,15*
COc1ccc(CC(=O)NCc2nnc(SCC(=O)c3ccc(OC)cc3)n2C)cc1,10,-12,-3,0,10,1
COc1ccc(CNC(=O)C2(c3ccc(Cl)cc3)CC2)cc1,0,-4,-8,3,18,0
C/C(=N\NC(=O)Cc1ccc(Cl)c(Cl)c1)c1cccnc1,6,44*,0,-2,7,0
Cc1ccc(/C=C2\C(=O)NC(=O)N2C)o1,11,4,-3,0,10,0
CN(C(=O)c1ccccn1)C1(C(=O)NC2CCCCC2)CCCCC1,6,-12,-9,17,20,1
COC(=O)c1ccc(CN(c2ccc(OC)cc2)S(=O)(=O)c2ccccc2)cc1,8,-5,-3,-1,28,2
S=C(c1ccc(-c2ccc(Cl)cc2)o1)N1CCCCC1,1,-30,-2,-7,4,-1
COc1ccc(C(CNc2ccc(S(=O)(=O)N3CCCC3)cc2[N+](=O)[O-])N2CCCC2)cc1 (stereo unspecified),32*,6,-5,-17,11,2
Cc1ccc(C(=O)c2cn[nH]c2-c2cc(Cl)ccc2O)cc1,3,0,4,-4,16,19*
SMILES,M5 antag,CHO-K1 Ca antag,M5 ag,CHRM5 PAM,CHO-K1 Ca PAM,CHO-K1 Ca ag
O=C(CCN1CCCC1Cc1ccccc1)c1ccc2c(c1)OCCO2 (stereo unspecified),13,-12,-7,-20,21,1
CCN(Cc1ccncc1)C(=O)c1cc(COc2c(C)cccc2C)on1,8,-6,0,-8,-5,3
O=c1ccn([C@@H]2O[C@H](CNCc3cccc4c3sc3ccccc34)[C@@H](O)[C@H]2O)c(=O)[nH]1,10,-12,2,0,16,0
Cc1ccc(S(=O)(=O)NCC(=O)N2CCc3ccccc3C2)cc1,4,-7,1,-6,12,2
COc1cc(/C=C2\SC(=S)N(C(Cc3ccccc3)C(=O)O)C2=O)ccc1O (stereo unspecified),10,3,19,-12,-8,15*
Cc1cc(/C=C(\C#N)C(N)=O)c(C)n1-c1ccc(N2CCOCC2)c([N+](=O)[O-])c1,10,19,29*,-6,12,13
CCn1c(SCC(=O)N/N=C/c2ccc(C)o2)nnc1-c1ccccc1,-8,28*,-3,-8,-7,-1
O=c1oc2c3c4c(cc2c(C(F)(F)F)c1CCN1CCOCC1)CCCN4CCC3,10,4,10,-6,12,26*
COc1ccc(S(=O)(=O)Nc2cccc(/C=C/C(=O)O)c2)cc1,3,5,-1,0,-2,0
COCCCNC(=O)c1oc2ccc(S(=O)(=O)N(C)C3CCCCC3)cc2c1C,-5,-6,1,2,9,1
COc1cc([N+](=O)[O-])ccc1NC(=O)Nc1ccc2c(c1)OCCO2,11,-13,4,22*,16,0
CN(C)S(=O)(=O)c1ccc(Nc2nc(C3CC3)nc3c2nnn3Cc2ccccc2Cl)cc1,1,-9,0,2,34,1
O=[N+]([O-])c1ccc(/C=C/C2=NN(c3ccccc3)C(c3ccco3)C2)o1 (stereo unspecified),52*,39*,58*,-24,-4,38*
Cc1cccc(CCNC(=O)CCS(=O)(=O)c2cc3c(cc2Cl)NC(=O)CO3)c1,1,-12,-1,1,9,0
CCCNC1=C(C)C(=O)CC1,6,24*,-1,-2,-8,0
C/C(=N\N1CCN(c2ccc(Cl)cc2)CC1)c1cccs1,2,10,0,-5,-11,-1
COc1cc(/C=C(/NC(=O)c2ccccc2)C(=O)N2CCN(C)CC2)c([N+](=O)[O-])cc1OC,1,-6,2,-2,7,0

# Bioassay records (PubChem)
